Shown are actives, neighbours in structure and some others; about 11% of the full set was active somewhere.
D1 allo mod – D1 CRE-luciferase signal change, two-sided – cell-based, HEK293 D1, dopamine EC30, D1 allosteric modulator project, primary screen. D(1A) dopamine receptor (Homo sapiens), P21728. dopamine EC30 potentiation; actives deviate in either direction. B-score at 10 µM. 58,000 compounds, 5.9% hits. AID 641, 2007;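 active = luminescence count or its row- and column-corrected plate score outside the 99.7% band of the plate's sample wells, on either side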
M1 agonist – M1 muscarinic receptor agonists, primary screen, CHO-M1 cells, Fluo-4 calcium, agonist mode; AID 626, 2007; Fluo-4 calcium fluorescence; active compounds read high; B-score at 10 µM; Muscarinic acetylcholine receptor M1; 64,000 compounds, 3% hits;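 active = fluorescence rise, raw or as B-score row- and column-corrected plate score, outside the 99.7% band of its plate's samples, either direction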
M1 antagonist – antagonists of rat M1 muscarinic receptor. CHO-M1 cells, Fluo-4 calcium, ACh EC80 antagonist mode; active compounds read low. B-score at 10 µM. 64,000 compounds, 3.4% hits. AID 628, 2007;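 active = calcium fluorescence response, raw or row-and-column corrected B-score, differing from the plate sample mean either way at a set confidence level, mostly lower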
mHtt clearance – clearance of mutant huntingtin inclusions, primary screen, imaging, HeLa Exon1htt(103Q)mCFP, confocal imaging; inhibition, % at 1.5 µM; aggregate imaging; zero = plate's median compound well; 47,000 compounds, 0.42% hits;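 active = inhibition of aggregate fluorescence above about 70%, also judged a hit by eye on the cell image, limit read from the data, passing the limit was not always enough; inconclusive = no rule stated for this call; inactive = not judged a hit on image review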;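 note: cells exposed to compound for three days before fixation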
SF-1 act – activators of human SF-1, primary screen, cell-based, CHO-K1, Gal4-SF-1 LBD, luciferase luminescence; Steroidogenic factor 1 (Homo sapiens), Q13285; CHO-K1 Gal4-SF-1 LBD luciferase reporter; % increase over DMSO SF-1-specific signal; activation, % at 10 µM; 65,000 compounds, 1.9% hits; AID 522, 2006;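 active = activation above the mean activation of all tested compounds plus 3 SD, cut at about 50% in these data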
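Test system: CHO-K1 cells with Gal4–hSF-1 LBD chimera plus Gal4-driven luciferase; Input: 4,000 cells/well; Compound: 10 µM only; Times: 20 h compound treatment, 37 °C; Measured by: steady-glow luciferase luminescence, read after 15 min reagent incubation; Measure: percent activation versus DMSO; Control set: DMSO and mock-transfected background; Replicates: one test per compound.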
RORA act – activators of orphan receptor RORA, primary screen, cell-based, luminescence; Nuclear receptor ROR-alpha (Homo sapiens), P35398; CHO-K1 Gal4-RORA LBD luciferase reporter; percent increase over mock-subtracted basal signal; activation, % at 10 µM; 65,000 compounds, 1.5% hits; AID 560, 2006;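 active = activation above the mean of all tested compounds plus 3 SD, cut at about 49% in these data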;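 note: 0% = DMSO-treated RORA cells and 100% = added signal equal to DMSO minus mock-transfected cells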
M1 ag confirm – rat M1 muscarinic receptor agonists, confirmation, CHO-M1 cells, Fluo-4 calcium, duplicate retest. shares compounds with M1 agonist. Fluo-4 calcium fluorescence, agonist mode; actives lie on both sides. fluorescence change (max-min) at 10 µM. 1,700 compounds, 19% hits. AID 1488, 2009;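 active = fluorescence change differs from the solvent-only DMSO control mean at a set confidence level in both duplicate runs; inconclusive = differs from solvent-only control mean in just one of two runs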;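 note: an EC20 dose of acetylcholine follows compound addition during the same imaging run; raw fluorescence intensity difference in instrument units with no normalization to controls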
M4 agonist ctr – agonist activity at rat M4 receptor, confirmation, counter-screen for M1 allosteric modulator project, cell-based, agonist mode | shares compounds with M1 agonist | CHO M4/Gqi5 cells, Fluo-4 calcium fluorescence; actives lie on both sides | fluorescence change (max-min) at 10 µM | 1,700 compounds, 9% hits;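 active = fluorescence change differing from the plate's solvent-only control wells at 99.7% confidence in both duplicates, whether higher or lower; inconclusive = differs from solvent controls in only one of two duplicates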
Target sequence (P08485 whole entry, looked up): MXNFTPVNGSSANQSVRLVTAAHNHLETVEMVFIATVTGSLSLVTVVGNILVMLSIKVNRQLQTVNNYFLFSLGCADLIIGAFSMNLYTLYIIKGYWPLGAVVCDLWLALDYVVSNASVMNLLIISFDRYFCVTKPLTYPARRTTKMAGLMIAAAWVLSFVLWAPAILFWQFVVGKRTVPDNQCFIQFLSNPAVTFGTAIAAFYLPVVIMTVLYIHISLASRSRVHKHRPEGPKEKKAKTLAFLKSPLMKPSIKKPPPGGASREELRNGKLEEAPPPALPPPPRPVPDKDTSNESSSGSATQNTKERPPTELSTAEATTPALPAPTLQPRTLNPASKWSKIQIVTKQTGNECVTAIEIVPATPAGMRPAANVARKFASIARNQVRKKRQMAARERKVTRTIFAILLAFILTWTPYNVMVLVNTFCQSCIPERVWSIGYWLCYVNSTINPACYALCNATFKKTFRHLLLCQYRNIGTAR
* = called active by the depositor.

For COc1ccc(-c2csc(N(CCCN(C)C)C(=O)c3cccs3)n2)cc1 the results were D1 allo mod -0.42, M1 agonist 27*, M1 antagonist -9.5*, SF-1 act 2, RORA act -1, M1 ag confirm 11 and M4 agonist ctr -37.
Screening Cc1ccc(-c2nc3ncccc3o2)cc1NC(=O)c1cc2ccccc2o1 returned D1 allo mod 0.56, M1 agonist 1.8, M1 antagonist -0.5, mHtt clearance -27, SF-1 act -15 and RORA act -15.
Cn1ncc(Br)c1C(=O)OCC(=O)Nc1nc(-c2ccccc2)cs1 was read as mHtt clearance 61.
CC1CC(=O)c2cnc(Nc3cccc(C(F)(F)F)c3)nc2C1 (stereo unspecified) was read as D1 allo mod 0.39, M1 agonist 3*, M1 antagonist 0.45, mHtt clearance 23, SF-1 act 13, RORA act 7, M1 ag confirm -4.8 and M4 agonist ctr 0.27.
CCOC(=O)/C(C#N)=C\C1=C(N2CCCC2)CC(C)(CC)OC1 (stereo unspecified) was read as mHtt clearance -34.
Screening COc1ccccc1N1CCN(c2ncnc3c2oc2ccccc23)CC1 returned D1 allo mod -0.16, M1 agonist 3.9*, M1 antagonist -1.1, mHtt clearance 0, SF-1 act 43, RORA act 56*, M1 ag confirm -29* and M4 agonist ctr -62.
Screening CC(C)CSc1nc2c(=O)[nH][nH]c(=O)c2n1Cc1ccccc1 returned mHtt clearance 7.
N#CC1=C(N)NC(SCC(=O)Nc2ccccc2)=C(C#N)C12CCCC2 was read as D1 allo mod -0.56, M1 agonist 2.9*, M1 antagonist -0.31, mHtt clearance -24, M1 ag confirm 7.5 and M4 agonist ctr -5.3.
For N#CC1=C(N)SC(N)=C(C#N)C1CCC1CCCCC1 the results were D1 allo mod -1.4, M1 agonist 6.3*, M1 antagonist 0.063, mHtt clearance -79, SF-1 act -11, RORA act 16, M1 ag confirm 12 and M4 agonist ctr 17.
`COc1ccc(N2CCN(c3ncnc4nc[nH]c34)CC2)cc1` gave D1 allo mod 3.2, M1 agonist -2.3, M1 antagonist 0.095, SF-1 act 20 and RORA act 5.
For Cn1c(C(=O)NCCCN2CCOCC2)cc2c(=O)n(C)c3ccccc3c21 the results were D1 allo mod -0.3, M1 agonist -0.37, M1 antagonist -0.34, mHtt clearance -5, SF-1 act -7 and RORA act 2.
For O=C(Nc1cc(C(F)(F)F)ccc1N1CCOCC1)C1Cc2ccccc2CN1C(=O)c1ccco1 (stereo unspecified) the results were D1 allo mod -1.8, M1 agonist -0.0077, M1 antagonist 1.1, SF-1 act -12 and RORA act -2.
For COc1cc(NC(=O)C2CC(=O)NC3=C2C(=O)CC(C)(C)C3)c(OC)cc1Cl (stereo unspecified) the results were M1 agonist 16*, M1 antagonist -0.082, SF-1 act 34, RORA act 28, M1 ag confirm -2.8 and M4 agonist ctr -47.
`O=C(NCc1ccc(Cl)cc1)c1cnn2ccccc12` gave mHtt clearance 52.
CCOc1ccc(CC(=O)NCc2cn3c(C)csc3n2)cc1 was read as D1 allo mod 1.2, M1 agonist 3.4*, M1 antagonist 0.34, SF-1 act 1, RORA act -12, M1 ag confirm inconclusive and M4 agonist ctr inconclusive.
`CCCCCn1c(=O)[nH]c2cc(C(=O)NCCN(CC)CC)ccc2c1=O` gave D1 allo mod -1.9, M1 agonist -2.1*, M1 antagonist -0.5, mHtt clearance -12, SF-1 act -3, RORA act -12, M1 ag confirm -36* and M4 agonist ctr -92.
For Cc1ccc(C)c(N2CCN(C(=O)COc3cc(=O)n(C)c4ccccc34)CC2)c1 the results were D1 allo mod -0.031, M1 agonist 5.5*, M1 antagonist 0.46, mHtt clearance 29, SF-1 act -14, RORA act -3, M1 ag confirm -8.6 and M4 agonist ctr -37.
COc1ccccc1-n1nc(C(=O)O)c2ccccc2c1=O was read as D1 allo mod -0.21, M1 agonist 6.6*, M1 antagonist -0.049, SF-1 act -8, RORA act -7, M1 ag confirm inconclusive and M4 agonist ctr -30.
Cc1ccc(Cl)cc1NC(=O)CC(O)(C(F)(F)F)C(F)(F)F was read as D1 allo mod -4.2*, M1 agonist 11*, M1 antagonist -2.5*, SF-1 act -1, RORA act 1, M1 ag confirm 16 and M4 agonist ctr -3.4.
N#Cc1c(NC(=O)CSc2ncnc3sccc23)oc(-c2ccco2)c1-c1ccco1 was read as M1 agonist 2.3, M1 antagonist -0.95, SF-1 act -4 and RORA act 0.
Screening Cc1ccc(-c2csc3nnc(SCC(=O)Nc4cccc(C)n4)n23)cc1 returned D1 allo mod 0.45, M1 agonist 3.9*, M1 antagonist -0.63, mHtt clearance 64, SF-1 act 4, RORA act 18, M1 ag confirm inconclusive and M4 agonist ctr -13.
For O=S(=O)(c1cccc(S(=O)(=O)N2CCC(N3CCCCC3)CC2)c1)N1CCOCC1 the results were D1 allo mod -0.072, M1 agonist 5.9*, M1 antagonist -1.8, mHtt clearance -30, SF-1 act 7, RORA act 1, M1 ag confirm -14 and M4 agonist ctr -18.

Screening results deposited in PubChem BioAssay by several laboratories.
